Experiments:
Hs-68 = assay: MTT cell viability assay in normal skin fibroblasts Hs-68; assay type: cell-based, human; settings: for inhibition of cell proliferation in human normal skin fibroblasts: 3.125–25 μg/ml; for Concentration producing 50% growth inhibition (IC50): Hs-68 normal skin fibroblasts, 48 hours, MTT
[1] = test system: cancer cell lines HepG2, MCF-7 and MDA-MB-231; assay: Anti-proliferative activity in cancer cell lines; assay type: cell-based, human; settings: dose-dependent, three cancer cell lines
[2] = test system: human peripheral blood mononuclear cells (PBMC); settings: ref Yadav et al., 2005; cited from earlier work
[3] = test system: human peripheral blood mononuclear cells (PBMC); settings: ref Yadav et al., 2005; cited from earlier work; remark: listed apart in the source
MDA-MB-231 = assay: MTT cell viability assay in MDA-MB-231; assay type: cell-based, human; settings: for Concentration producing 50% growth inhibition (IC50): MDA-MB-231, 48 hours, MTT
[4] = test system: human peripheral blood mononuclear cells (PBMC); assay: Cytokine production by PBMC; assay type: cell-based; settings: for TNF-α production in PHA-activated PBMC / IFN-γ production in PHA-activated PBMC / IL-2 production in PHA-activated PBMC: 24 hours; for TNF-α production in PHA-activated PBMC: 10 and 15 μg/ml; for IFN-γ production in PHA-activated PBMC / IL-2 production in PHA-activated PBMC: data not shown
In short: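 PBMC came from buffy coat by Ficoll density separation, with ≥95% trypan-blue viability, at 4 × 10^5/well. Resting or PHA-activated (10 μg/ml final) cells received test compound at 5, 10 or 15 μg/ml, with matched vehicle, for 24 h. Supernatants were recovered by centrifugation (300×g), stored at −80°C and assayed for IL-2, IFN-γ and TNF-α by ELISA. There were 8 donors, four wells each, reported as mean + SD; the statistic was an unpaired t-test versus control.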

HepG2 = assay: MTT cell viability assay in HepG2; assay type: cell-based, human; settings: for Concentration producing 50% growth inhibition (IC50): HepG2, 48 hours, MTT
[5] = test system: human peripheral blood mononuclear cells (PBMC); assay: PBMC proliferation; assay type: cell-based; settings: 72 hours, with polymyxin B; α-turmerone 10 or 15 μg/ml, ar-turmerone 5-15 μg/ml
In short: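 PHA-activated PBMC (PHA 10 μg/ml final; polymyxin B 10 μg/ml present to bind LPS) were incubated 72 h with test compound at 5, 10 or 15 μg/ml, with matched vehicle. [methyl-3H]-thymidine (0.5 μCi/well) was added for the final 6 h. Cells were harvested onto glass-fibre filters for scintillation counting. Results are % cpm relative to untreated control, mean of 8 donors.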

MCF-7 = assay: MTT cell viability assay in MCF-7; assay type: cell-based, human; settings: for Concentration producing 50% growth inhibition (IC50): MCF-7, 48 hours, MTT
MDA-MB-231 cells [6] = assay: DNA fragmentation assay; assay type: cell-based, human; settings: MDA-MB-231, 24 and 48 hours
In short: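 MDA-MB-231 cells (1 × 10^6) were attached for 24 h in 100 mm dishes, then given test compound (40–80 μg/ml) or 0.4% v/v ethanol for 24 or 48 h. Lysis was 15 min at 37°C in 200 mM Tris-HCl, 100 mM EDTA, 1% SDS, pH 8.3. RNase A, then proteinase K, each ran 90 min at 56°C, followed by ethanol/sodium acetate precipitation. DNA ran on 1.5% agarose with ethidium bromide beside a 100 bp marker; n=3.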

MDA-MB-231 cells [7] = assay: Cell cycle analysis; assay type: cell-based, human; settings: MDA-MB-231, after treatment
In short: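 MDA-MB-231 cells (3 × 10^5/well, 6-well) were plated overnight and then treated with test compound (30–45 μg/ml). They were fixed in 70% v/v ethanol at 4°C overnight and stained with PI (20 μg/ml) plus RNase A (10 μg/ml) for 30 min at 37°C in the dark. Flow cytometry collected 10,000 cells per sample, and cell cycle and apoptotic peaks were modelled; n=3.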

MDA-MB-231 cells [8] = assay: Annexin V-FITC/PI staining assay; assay type: cell-based, human; settings: MDA-MB-231, 24 hours
In short: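 MDA-MB-231 cells (3 × 10^5/well) were exposed to test compound at various concentrations for 24 h. They were washed twice in 1X binding buffer, then labelled with annexin-V FITC plus PI for 15 min at room temperature in the dark, and analysed by flow cytometry. Annexin-V+ PI− (lower right quadrant) was taken as early apoptosis. Three independent experiments were run.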

MDA-MB-231 cells [9] = assay: Western blot analysis of apoptosis and proliferation proteins; assay type: cell-based, human; settings: MDA-MB-231, 40 or 60 μg/ml
In short: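 MDA-MB-231 cells (1 × 10^6) were treated with test compound (40 or 60 μg/ml) or 0.4% v/v ethanol for 24 or 48 h. Lysis used 2% SDS, 10% glycerol, […] Tris-HCl, pH 6.8, on ice, then 95°C for 10 min. Lysates ran on 12% SDS-PAGE onto PVDF and were blocked in 5% milk/TBST. Primaries (overnight) were Bcl-2 and procaspases-3/-8 at 1:100 and cyclin D at 1:200; the β-actin loading control was 1:2000. HRP secondary was used with ECL; three independent experiments.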

| Structure (SMILES) | inhibition of cell proliferation in human normal skin fibroblasts (Hs-68) | proliferation of cancer cells [1] | Concentration producing 50% growth inhibition (IC50) (MDA-MB-231) [µg/mL] | Concentration producing 50% growth inhibition (IC50) (Hs-68) [µg/mL] | TNF-α production in PHA-activated PBMC [4] | IFN-γ production in PHA-activated PBMC [4] | IL-2 production in PHA-activated PBMC [4] | Concentration producing 50% growth inhibition (IC50) (HepG2) [µg/mL] | proliferation of PHA-activated PBMC [5] | Concentration producing 50% growth inhibition (IC50) (MCF-7) [µg/mL] | other results |
| --- | --- | --- | --- | --- | --- | --- | --- | --- | --- | --- | --- |
| O=C(/C=C/c1ccc(O)cc1)CC(=O)/C=C/c1ccc(O)cc1 [Bisdemethoxycurcumin, bisdemethoxycurcumin] | did not induce any significant inhibition | significantly inhibited |  |  |  |  |  |  |  |  |  |
| COc1cc(/C=C/C(=O)CC(=O)/C=C/c2ccc(O)c(OC)c2)ccc1O [Curcumin, curcumin] |  | significantly inhibited |  |  |  |  |  |  |  |  | IL-2 production in PBMC (PHA-induced) [2]: inhibited; PHA-induced proliferation in PBMC [3]: inhibited |
| COc1cc(/C=C/C(O)=C/C(=O)/C=C/c2ccc(O)cc2)ccc1O [Demethoxycurcumin, demethoxycurcumin] | did not induce any significant inhibition | significantly inhibited |  |  |  |  |  |  |  |  |  |
| CC(C)=CC(=O)C[C@H](C)c1ccc(C)cc1 [ar-turmerone] | did not induce any significant inhibition |  | >100 | >100 | significantly increased | neither α-turmerone (AL) nor ar-turmerone (AR) further altered | neither α-turmerone (AL) nor ar-turmerone (AR) further altered | >100 | significantly stimulate | >100 | IFN-γ production in resting PBMC ([4]; 24 hours, 5, 10 or 15 μg/ml): significantly increased; IL-2 production in resting PBMC ([4]; 24 hours, 5, 10 or 15 μg/ml): significantly increased; TNF-α production in resting PBMC ([4]; 24 hours, 5, 10 or 15 μg/ml): significantly increased |
| CC(C)=CC(=O)CC(C)C1C=CC(C)=CC1 (stereo not drawn) [α-turmerone] | did not induce any significant inhibition | significantly inhibited | 30.2 | >100 | significantly increased | neither α-turmerone (AL) nor ar-turmerone (AR) further altered | neither α-turmerone (AL) nor ar-turmerone (AR) further altered | 32.9 | significantly stimulate | 41.8 | inhibition of cell proliferation compared to the control (MDA-MB-231; MDA-MB-231, 50 μg/ml, 48 hours): ~70%; DNA fragmentation (MDA-MB-231 cells [6]): detected; inhibition of cell proliferation compared to the control (HepG2; HepG2, 50 μg/ml, 48 hours): ~70%; cell cycle arrest (MDA-MB-231 cells [7]): no arrest at any phase of the cell cycle; inhibition of cell proliferation compared to the control (MCF-7; MCF-7, 50 μg/ml, 48 hours): ~70%; proportion of early apoptosis cells (Annexin V-FITC positive and PI negative) (MDA-MB-231 cells [8]): increased with the concentrations; Bcl-2 expression (MDA-MB-231 cells [9]): slightly down-regulated; cleaved PARP (MDA-MB-231 cells [9]): observed; expression level of pro-caspase-3 (MDA-MB-231 cells [9]): significantly decreased; expression level of pro-caspase-8 (MDA-MB-231 cells [9]): significantly decreased; expression of cyclin D1 (MDA-MB-231 cells [9]): significantly decreased; proteolytic cleavage of pro-caspase-9 (fragments p35 and p37) (MDA-MB-231 cells [9]): observed |
